Laboratory results reported in ChEMBL document CHEMBL4706641, “Novel Carboline Fungal Histone Deacetylase (HDAC) Inhibitors for Combinational Treatment of Azole-Resistant Candidiasis” (J Med Chem, 2021).
≈ marks a conversion by molar mass, not a printed value. Calls of active or inactive are those of the source.

How the values were obtained:
Pichia kudriavzevii [1] = assay: Antifungal activity against Candida krusei 10153 incubated for 48 hrs by microdilution assay; format: functional
Procedure, shortened: (§1)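 Checkerboard broth microdilution per CLSI M27-A3 (modified), clinical Candida isolates. Exponential cells in RPMI 1640 (MOPS-buffered) at 10³ cells/mL; fluconazole 0.25–64 μg/mL crossed with test compound 2–64 μg/mL (final). 48 h at 35 °C; OD630 read with background subtracted. MIC80 = 80% growth inhibition; FICI ≤0.5 synergy, >4 antagonism.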

Candida albicans [2] = assay: Antifungal activity against Candida albicans 9172 incubated for 48 hrs by microdilution assay; format: functional; procedure, shortened: as §1
Candida albicans [3] = assay: Synergistic antifungal activity against Candida albicans 10061 assessed as fluconazole MIC incubated for 48 hrs in presence of fluconazole by microdilution assay (reference value: fluconazole alone MIC = >[…] ug/ml); format: functional
Candida albicans [4] = assay: Antifungal activity against Candida albicans 10061 incubated for 48 hrs by microdilution assay; format: functional; procedure, shortened: as §1
Candida albicans [5] = assay: Synergistic antifungal activity against Candida albicans 9172 incubated for 48 hrs in presence of fluconazole by microdilution assay; format: functional; procedure, shortened: as §1
Candida albicans [6] = assay: Synergistic antifungal activity against Candida albicans 9884 incubated for 48 hrs in presence of fluconazole by microdilution assay; format: functional; procedure, shortened: as §1
Candida albicans [7] = assay: Antifungal activity against Candida albicans 4108 incubated for 48 hrs by microdilution assay; format: functional; procedure, shortened: as §1
Candida albicans [8] = assay: Synergistic antifungal activity against Candida albicans 9172 assessed as fluconazole MIC incubated for 48 hrs in presence of fluconazole by microdilution assay (reference value: fluconazole alone MIC = >[…] ug/ml); format: functional
Candida albicans [9] = assay: Synergistic antifungal activity against Candida albicans 9884 assessed as fluconazole MIC incubated for 48 hrs in presence of fluconazole by microdilution assay (reference value: fluconazole alone MIC = >[…] ug/ml); format: functional
Pichia kudriavzevii [10] = assay: Synergistic antifungal activity against Candida krusei 10153 incubated for 48 hrs in presence of fluconazole by microdilution assay; format: functional; procedure, shortened: as §1
Candida albicans [11] = assay: Antifungal activity against Candida albicans 9884 incubated for 48 hrs by microdilution assay; format: functional; procedure, shortened: as §1
Candida albicans [12] = assay: Synergistic antifungal activity against Candida albicans 10061 incubated for 48 hrs in presence of fluconazole by microdilution assay; format: functional; procedure, shortened: as §1
Candida albicans [13] = assay: Synergistic antifungal activity against Candida albicans 4108 incubated for 48 hrs in presence of fluconazole by microdilution assay; format: functional; procedure, shortened: as §1
Candida albicans [14] = assay: Synergistic antifungal activity against Candida albicans 4108 assessed as fluconazole MIC incubated for 48 hrs in presence of fluconazole by microdilution assay (reference value: fluconazole alone MIC = >[…] ug/ml); format: functional
Pichia kudriavzevii [15] = assay: Synergistic antifungal activity against Candida krusei 10153 assessed as fluconazole MIC incubated for 48 hrs in presence of fluconazole by microdilution assay (reference value: fluconazole alone MIC = […] ug/ml); format: functional
Candida albicans [16] = assay: microbe, parasite or virus in culture; format: functional, 0304103
Candida albicans [17] = assay: Antifungal activity against Candida albicans 0304103 incubated for 48 hrs by microdilution assay; format: functional; procedure, shortened: as §1
Candida albicans [18] = assay: Synergistic antifungal activity against azole-resistant Candida albicans assessed as potentiation of ITC antifungal activity by measuring ITC incubated for 48 hrs in presence of fluconazole by checkerboard microdilution assay; format: functional
Candida albicans [19] = assay: Synergistic antifungal activity against Candida albicans 0304103 incubated for 48 hrs in presence of fluconazole by microdilution assay; format: functional; procedure, shortened: as §1
Candida albicans [20] = assay: Synergistic antifungal activity against Candida albicans 0304103 assessed as potentiation of fluconazole antifungal activity by measuring FICI incubated for 48 hrs in presence of fluconazole by checkerboard microdilution assay; format: functional; procedure, shortened: as §1
Candida albicans [21] = assay: Synergistic antifungal activity against azole-resistant Candida albicans assessed as potentiation of VRC antifungal activity by measuring VRC incubated for 48 hrs in presence of fluconazole by checkerboard microdilution assay; format: functional
Candida albicans [22] = assay: (§2) Antifungal activity against Candida albicans 0304103 infected in ICR mouse model of candidiasis assessed as reduction in morphological changes of budded-to-hyphal transition at 1 mg/kg, ip dosed 24 hrs post infection and measured after 5 days by H and E staining based microscopical analysis; format: functional, organism-based; settings: time 5.0 day
Candida albicans [23] = assay: Effect on CDR2 mRNA expression in Candida albicans 0304103 at 32 ug/ml incubated for 24 hrs by RT-PCR analysis; format: functional; settings: dose 32.0 µg/ml
Procedure, shortened: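 C. albicans 0304103 was started at 1 × 10⁶ cells/mL and treated with DMSO control, fluconazole 32 μg/mL, test compound 32 μg/mL, or both. Cultures were held in YEPD at 35 °C for 24 h, then total RNA was extracted and reverse-transcribed. Real-time PCR ran 40 cycles. Fold change was calculated by 2^−ΔΔCt against ACT1.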

Candida albicans [24] = assay: as §2, with “fungal invasion by measuring clusters” for “morphological changes”, “fungal infiltration in renal pelvis” for “budded-to-hyphal transition”; format: functional, organism-based; settings: time 5.0 day
Candida albicans [25] = assay: Antifungal activity against Candida albicans 0304103 infected in ICR mouse model of candidiasis assessed as reduction in kidney fungal burden at 1 mg/kg, ip dosed 24 hrs post infection and measured after 5 days; format: functional, organism-based; settings: time 5.0 day
Candida albicans [26] = assay: Antifungal activity against Candida albicans 0304103 at 64 ug/ml incubated for 48 hrs by microdilution assay; format: functional, organism-based; settings: dose 64.0 µg/ml
Procedure, shortened: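 Checkerboard microdilution adapted from CLSI M27-A3. Exponential-phase cells resuspended at 10³ cells/mL in RPMI 1640 buffered with 0.165 M MOPS. Final concentrations were fluconazole 0.25–64 μg/mL and test compound 2–64 μg/mL. Plates were held 48 h at 35 °C and read at OD630 with background subtracted. MIC80 was used, and the FICI cut-offs were synergy ≤0.5 and antagonism >4.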

Candida albicans [27] = assay: Inhibition of biofilm formation in Candida albicans 0304103 at 2 to 32 ug/ml incubated for 24 hrs by XTT reduction assay; format: functional, organism-based; settings: dose 2-32 µg/ml
Procedure, shortened: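 C. albicans 0304103 at 1.0 × 10⁶ CFU/mL in RPMI 1640 was allowed to adhere for 90 min at 37 °C, then washed with PBS. Fresh medium was added with fluconazole 2–32 μg/mL and/or test compound 0.12–64 μg/mL, followed by 24 h at 37 °C. Biofilm was measured semiquantitatively by XTT reduction at OD490. Three independent experiments were run.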

Candida albicans [28] = assay: Induction of morphological changes in Candida albicans assessed as reduction in morphological conversion from yeast to hypha forms at 32 ug/ml incubated for 3 hrs by inverse fluorescence microscopy; format: functional, organism-based; settings: dose 32.0 µg/ml
Procedure, shortened: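 Exponential-phase C. albicans were suspended in Spider medium ([…], 2% NaHCO₃, […]) at 2 × 10⁶ cells/mL. Drugs were added alone or combined, with DMSO as control. After 3 h at 37 °C, cells were imaged by inverted fluorescence microscopy. Three independent experiments were run.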

Cryptococcus neoformans = assay: Antifungal activity against Cryptococcus neoformans; format: functional
[29] = Candida albicans, 0304103, time 48 hrs, read-out: MIC80
[30] = Candida albicans, 0304103, read-out: MIC80

SMILES	MIC80 (Candida albicans [16]; [29]) [µg/mL]	MIC80 (Candida albicans [17]; [30]) [µg/mL]	fractional inhibitory concentration index (FICI) (Candida albicans [18])	MIC80 (Candida albicans [19]) [µg/mL]	fractional inhibitory concentration index (FICI) (Candida albicans [20])	fractional inhibitory concentration index (FICI) (Candida albicans [21])	other results
CN1CCc2c(c3ccccc3n2Cc2ccc(C(=O)NO)cc2)C1 [TUBASTATIN A]	–	–	–	–	–	–	MIC80 (Pichia kudriavzevii [1]): > 64 µg/mL; MIC80 (Candida albicans [2]): > 64 µg/mL; MIC80 (Candida albicans [3]): 0.5 µg/mL; MIC80 (Candida albicans [4]): > 64 µg/mL; MIC80 (Candida albicans [5]): 16 µg/mL; MIC80 (Candida albicans [6]): 4 µg/mL; MIC80 (Candida albicans [7]): > 64 µg/mL; MIC80 (Candida albicans [8]): 0.5 µg/mL; MIC80 (Candida albicans [9]): 1 µg/mL; MIC80 (Pichia kudriavzevii [10]): 64 µg/mL; MIC80 (Candida albicans [11]): > 64 µg/mL; MIC80 (Candida albicans [12]): 2 µg/mL; MIC80 (Candida albicans [13]): 8 µg/mL; MIC80 (Candida albicans [14]): 0.5 µg/mL; MIC80 (Pichia kudriavzevii [15]): 32 µg/mL
O=C(Cc1ccc(OCCCn2c3c(c4cc(F)ccc42)CCNC3)cc1)NO	2 (≈ 5.03 µM)	> 64	0.035	2	0.062	0.035	–
O=C(Cc1ccc(OCCCn2c3c(c4c(Br)cccc42)CCNC3)cc1)NO	0.25 (≈ 0.545 µM)	> 64	0.035	4	0.066	0.035	–
O=C(Cc1ccc(OCCCn2c3c(c4cc(Br)ccc42)CCNC3)cc1)NO	0.25 (≈ 0.545 µM)	64 (≈ 140 µM)	0.035	2	0.035	0.035	–
COc1ccc2c(c1)c1c(n2CCCOc2ccc(CC(=O)NO)cc2)CNCC1	0.5 (≈ 1.22 µM)	> 64	0.035	8	0.13	0.035	–
O=C(Cc1ccc(OCCCn2c3c(c4ccc(Br)cc42)CCNC3)cc1)NO	0.5 (≈ 1.09 µM)	> 64	0.035	2	0.039	0.035	–
OC(Cn1cncn1)(Cn1cncn1)c1ccc(F)cc1F [FLUCONAZOLE]	–	> 64	–	–	–	–	MIC80 (Pichia kudriavzevii [1]): 64 µg/mL (≈ 209 µM); MIC80 (Candida albicans [2]): > 64 µg/mL; Activity (Candida albicans [22]): inactive; MIC80 (Candida albicans [4]): > 64 µg/mL; Activity (Candida albicans [23]): inactive; Activity (Candida albicans [24]): inactive; MIC80 (Candida albicans [7]): > 64 µg/mL; Activity (Candida albicans [25]): inactive; MIC80 (Candida albicans [11]): > 64 µg/mL; Activity (Candida albicans [26]): inactive; inhibition (Candida albicans [27]): inactive; Activity (Candida albicans [28]): inactive
COc1cccc2c3c(n(CCCOc4ccc(CC(=O)NO)cc4)c12)CNCC3	1 (≈ 2.44 µM)	> 64	0.035	2	0.047	0.035	–
O=C(Cc1ccc(OCCCn2c3c(c4ccccc42)CCNC3)cc1)NO	0.5 (≈ 1.32 µM)	> 64	0.035	4	0.07	0.035	–
O=C(Cc1ccc(OCCCn2c3c(c4c(Cl)cccc42)CCNC3)cc1)NO	0.5 (≈ 1.21 µM)	> 64	0.035	2	0.039	0.035	–
Clc1ccc(OCCCn2c3c(c4cc(Cl)ccc42)CCNC3)cc1.O=C(O)C(F)(F)F	–	–	–	–	–	–	MIC80 (Cryptococcus neoformans): 0.25 µg/mL
Cc1ccc2c(c1)c1c(n2CCCOc2ccc(CC(=O)NO)cc2)CNCC1	1 (≈ 2.54 µM)	> 64	0.035	4	0.078	0.035	–
O=C(CCCCCCC(=O)Nc1ccccc1)NO [VORINOSTAT]	–	–	–	–	–	–	MIC80 (Candida albicans [16]; 48 h): 0.25 µg/mL (≈ 0.946 µM); MIC80 (Candida albicans [17]): >64 µg/mL
O=C(Cc1ccc(OCCCn2c3c(c4ccc(Cl)cc42)CCNC3)cc1)NO	1 (≈ 2.42 µM)	64 (≈ 155 µM)	0.035	2	0.047	0.035	–
O=C(Cc1ccc(OCCCn2c3c(c4ccc(F)cc42)CCNC3)cc1)NO	1 (≈ 2.52 µM)	> 64	0.035	2	0.047	0.035	–
